According to ChEMBL document CHEMBL3745600, “2-Amino-thiophene derivatives present antileishmanial activity mediated by apoptosis and immunomodulation in vitro” (Eur J Med Chem, 2015):
Values after ≈ are worked out from the molar mass of the structure shown. Active and inactive are the calls of the source. The calls are words filed in the database; no cut-off is given here.

Legend:
[1] = Cytotoxicity against Swiss mouse peritoneal macrophages after 24 hrs by MTT assay; assay type: cell-based, Peritoneal macrophage cell
In short: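 Macrophages were collected from Swiss mice 5 days after thioglycollate (3%) elicitation. About 1 x 10^6 cells per well were incubated in RPMI 1640 with 10% heat-inactivated FBS and compound for 24 h at 37°C, 5% CO₂. MTT was added for 4 h, followed by 10% SDS, and absorbance was read at 540 nm. CC50 was obtained by probit regression.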

[2] = Toxicity in human RBC assessed as induction of hemolytic activity after 1 hr by spectrometer analysis; assay type: cell-based, Erythrocyte; conditions: red blood cells (RBC)
In short: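 A 5% suspension of human erythrocytes in PBS was mixed 4:1 with serial compound dilutions and incubated 1 h at 37°C. The reaction was stopped with PBS (pH 7.2) and spun 10 min at 1000 x g, and supernatant absorbance was read at 540 nm. Haemolysis was expressed relative to a drug-free blank and to water-induced total lysis. HC50 was obtained by probit regression.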

[3] = Selectivity index, ratio of CC50 for Swiss mouse peritoneal macrophages to IC50 for promastigotes of Leishmania amazonensis IFLA/BR/67/PH8; assay type: functional
In short: (§1)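 Promastigote values came from haemocytometer counts after 72 h at 25°C. Axenic amastigote values came from MTT readings after 24 h at 32°C, using amastigotes differentiated at pH 4.6. All 50% values were obtained by probit regression.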

[4] = Selectivity index, ratio of HC50 for human RBC to IC50 for promastigotes of Leishmania amazonensis IFLA/BR/67/PH8; in short: as §1
[5] = Selectivity index, ratio of CC50 for Swiss mouse peritoneal macrophages to EC50 for axenic amastigotes of Leishmania amazonensis IFLA/BR/67/PH8; in short: as §1
[6] = Selectivity index, ratio of HC50 for human RBC to IC50 for axenic amastigotes of Leishmania amazonensis IFLA/BR/67/PH8; in short: as §1
[7] = tested on: Leishmania amazonensis; experiment: Antileishmanial activity against axenic amastigotes of Leishmania amazonensis IFLA/BR/67/PH8 after 24 hrs by MTT assay; conditions: IFLA/BR/67/PH8, 24 h
[8] = tested on: Leishmania amazonensis; experiment: Antileishmanial activity against promastigotes of Leishmania amazonensis IFLA/BR/67/PH8 after 72 hrs by Neubauer haemocytometer counting; conditions: IFLA/BR/67/PH8, 72 h
[9] = tested on: Leishmania amazonensis; experiment: Antileishmanial activity against promastigotes of Leishmania amazonensis IFLA/BR/67/PH8 assessed as induction of early apoptosis using Annexin-V staining at IC50 after 4 hrs by flow cytometry (reference value: 8.3%); assay type: functional
[10] = tested on: Leishmania amazonensis; experiment: Antileishmanial activity against promastigotes of Leishmania amazonensis IFLA/BR/67/PH8 assessed as induction of early apoptosis using Annexin-V staining at 2 times IC50 after 4 hrs by flow cytometry (reference value: 8.3%); assay type: functional
[11] = tested on: Leishmania amazonensis; experiment: Antileishmanial activity against promastigotes of Leishmania amazonensis IFLA/BR/67/PH8 assessed as induction of early apoptosis using Annexin-V staining at 4 times IC50 after 4 hrs by flow cytometry (reference value: 8.3%); assay type: functional
[12] = tested on: Leishmania amazonensis; experiment: Antileishmanial activity against promastigotes of Leishmania amazonensis IFLA/BR/67/PH8 assessed as induction of late apoptosis using Annexin-V/PI staining at IC50 after 4 hrs by flow cytometry (reference value: 12.05%); assay type: functional
[13] = tested on: Leishmania amazonensis; experiment: Antileishmanial activity against promastigotes of Leishmania amazonensis IFLA/BR/67/PH8 assessed as induction of late apoptosis using Annexin-V/PI staining at 2 times IC50 after 4 hrs by flow cytometry (reference value: 12.05%); assay type: functional
[14] = tested on: Leishmania amazonensis; experiment: Antileishmanial activity against promastigotes of Leishmania amazonensis IFLA/BR/67/PH8 assessed as induction of late apoptosis using Annexin-V/PI staining at 4 times IC50 after 4 hrs by flow cytometry (reference value: 12.05%); assay type: functional
[15] = tested on: Leishmania amazonensis; experiment: Antileishmanial activity against promastigotes of Leishmania amazonensis IFLA/BR/67/PH8 assessed as induction of necrosis using Annexin-V-FITC/PI staining at 4 times IC50 after 4 hrs by flow cytometry (reference value: 2.6%); assay type: functional
[16] = tested on: Leishmania amazonensis; experiment: Antileishmanial activity against promastigotes of Leishmania amazonensis IFLA/BR/67/PH8 assessed as induction of DNA fragmentation at 1 to 4 times IC50 after 24 hrs by agarose gel electrophoresis; assay type: functional, organism-based
In short: (§2)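 Genomic DNA was extracted with phenol/chloroform and run on agarose with GelRed (1:500) for 1 h at […]. Fragmentation was viewed under UV as a qualitative read-out.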

[17] = tested on: Leishmania amazonensis; experiment: Antileishmanial activity against axenic amastigotes of Leishmania amazonensis IFLA/BR/67/PH8 infected in Swiss mouse peritoneal macrophages assessed as reduction of survival rate after 24 hrs by light microscopy analysis; assay type: functional, organism-based
In short: (§3)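 Peritoneal macrophages were plated on glass coverslips at 1 x 10^6 cells/mL in supplemented RPMI 1640 and allowed to adhere for 2 h at 34°C, 5% CO₂. They were infected for 3 h with stationary-phase promastigotes at 10 parasites per macrophage, washed with PBS, then exposed to compound for 24 or 72 h. Coverslips were fixed and Panoptic-stained, and 300 macrophages per coverslip were counted by light microscopy. EC50 was derived by probit regression.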

[18] = tested on: Leishmania amazonensis; experiment: Antileishmanial activity against axenic amastigotes of Leishmania amazonensis IFLA/BR/67/PH8 infected in Swiss mouse peritoneal macrophages assessed as reduction of survival rate after 72 hrs by light microscopy analysis; assay type: functional, organism-based; in short: as §3
[19] = tested on: Peritoneal macrophage cell; experiment: Immunomodulatory activity in Swiss mouse peritoneal macrophages infected with promastigotes form of Leishmania amazonensis IFLA/BR/67/PH8 assessed as increase of TNFalpha production at 6.25 to 25 uM after 72 hrs by sandwich ELISA; assay type: functional, cell-based
In short: (§4)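 Supernatants came from infected macrophages treated for 72 h at 37°C, 5% CO₂. TNF-α, IL-12 and IL-10 were measured by sandwich ELISA at 450 nm against murine recombinant cytokine standards. NO was estimated as nitrite by the Griess reaction at 540 nm against a sodium nitrite standard. LPS (10 mg/L) served as positive control. Three experiments were run in triplicate.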

[20] = tested on: Peritoneal macrophage cell; experiment: Immunomodulatory activity in Swiss mouse peritoneal macrophages infected with promastigotes form of Leishmania amazonensis IFLA/BR/67/PH8 assessed as increase of IL-12 production at 6.25 to 25 uM after 72 hrs by sandwich ELISA; assay type: functional, cell-based; in short: as §4
[21] = tested on: Peritoneal macrophage cell; experiment: Immunomodulatory activity in Swiss mouse peritoneal macrophages infected with promastigotes form of Leishmania amazonensis IFLA/BR/67/PH8 assessed as increase of nitric oxide production at 6.25 to 25 uM after 72 hrs by Griess assay; assay type: functional, cell-based; in short: as §4
[22] = tested on: Peritoneal macrophage cell; experiment: Immunomodulatory activity in Swiss mouse peritoneal macrophages infected with promastigotes form of Leishmania amazonensis IFLA/BR/67/PH8 assessed as increase of IL-10 production at 6.25 to 25 uM after 72 hrs by sandwich ELISA; assay type: functional, cell-based; in short: as §4
[23] = tested on: Leishmania amazonensis; experiment: Antileishmanial activity against promastigotes of Leishmania amazonensis IFLA/BR/67/PH8 assessed as induction of necrosis using Annexin-V-FITC/PI staining at IC50 after 4 hrs by flow cytometry (reference value: 2.6%); assay type: functional
[24] = tested on: Leishmania amazonensis; experiment: Antileishmanial activity against promastigotes of Leishmania amazonensis IFLA/BR/67/PH8 assessed as induction of necrosis using Annexin-V-FITC/PI staining at 2 times IC50 after 4 hrs by flow cytometry (reference value: 2.6%); assay type: functional
[25] = tested on: Leishmania amazonensis; experiment: Antileishmanial activity against promastigotes of Leishmania amazonensis IFLA/BR/67/PH8 assessed as viable cells using Annexin-V staining at IC50 after 4 hrs by flow cytometry (reference value: 77%); assay type: functional
[26] = tested on: Leishmania amazonensis; experiment: Antileishmanial activity against promastigotes of Leishmania amazonensis IFLA/BR/67/PH8 assessed as viable cells using Annexin-V staining at 2 times IC50 after 4 hrs by flow cytometry (reference value: 77%); assay type: functional
[27] = tested on: Leishmania amazonensis; experiment: Antileishmanial activity against promastigotes of Leishmania amazonensis IFLA/BR/67/PH8 assessed as viable cells using Annexin-V staining at 4 times IC50 after 4 hrs by flow cytometry (reference value: 77%); assay type: functional
[28] = tested on: Leishmania amazonensis; experiment: Antileishmanial activity against axenic amastigotes of Leishmania amazonensis IFLA/BR/67/PH8 infected in Swiss mouse peritoneal macrophages assessed as reduction of survival rate at 300 mg/L after 72 hrs by light microscopy analysis; assay type: functional, organism-based; in short: as §3
[29] = tested on: Leishmania amazonensis; experiment: Antileishmanial activity against axenic amastigotes of Leishmania amazonensis IFLA/BR/67/PH8 infected in Swiss mouse peritoneal macrophages assessed as reduction of survival rate at 50 to 300 mg/L after 24 hrs by light microscopy analysis; assay type: functional, organism-based; in short: as §3
[30] = tested on: Leishmania amazonensis; experiment: Antileishmanial activity against promastigotes of Leishmania amazonensis IFLA/BR/67/PH8 assessed as induction of DNA fragmentation at IC50 after 24 hrs by agarose gel electrophoresis; assay type: functional, organism-based; in short: as §2

IC50 [8] [µM]	Compound	CC50 at 24 h [1] [µM]	HC50 at 1 h [2] [µM]	Ratio CC50/IC50 [3]	Selectivity Index [4]	Ratio CC50/EC50 [5]	Selectivity Index [6]	EC50 [7] [µM]	further results
189	N#Cc1c(/N=C/c2cccs2)sc2c1CCCCC2	722	> 800	3.81	> 4.22	3.75	> 4.16	192	–
7.37	N#Cc1c(/N=C/c2cc3ccccc3[nH]2)sc2c1CCCCC2	49.1	721	6.65	97.9	3.1	45.5	15.8	Activity [9]: 4.07%; Activity [10]: 3.5%; Activity [11]: 4.06%; Activity [12]: 11.6%; Activity [13]: 15.6%; Activity [14]: 25.2%; Activity [15]: 54.9%; Activity [16]: Active; Activity [17]: Dose-dependent effect; Activity [18]: Dose-dependent effect; Activity [19]: inactive; Activity [20]: inactive; Activity [21]: inactive; Activity [22]: inactive; Activity [23]: 12.1%; Activity [24]: 31.6%; Activity [25]: 72.2%; Activity [26]: 19%; Activity [27]: 15.7%
–	Meglumine antimoniate	–	–	0.04	0.016	1.01	0.42	–	Activity [28]: Active; Activity [29]: inactive
165	N#Cc1c(/N=C/c2ccc3ncccc3c2)sc2c1CCCCC2	438	716	2.66	4.35	3.31	5.41	132	–
187	N#Cc1c(/N=C/c2ccc([N+](=O)[O-])cc2)sc2c1CCCC2	229	> 800	1.22	> 4.27	1.07	> 3.76	213	–
139	N#Cc1c(/N=C/c2cccs2)sc2c1CCC2	540	> 800	3.87	> 5.73	2.56	> 3.79	211	–
0.17	C[C@@H]1[C@H](O)[C@@H](C)/C=C/C=C/C=C/C=C/C=C/C=C/C=C/[C@H](O[C@@H]2O[C@H](C)[C@@H](O)[C@H](N)[C@@H]2O)C[C@@H]2O[C@](O)(C[C@@H](O)C[C@@H](O)[C@H](O)CC[C@@H](O)C[C@@H](O)CC(=O)O[C@H]1C)C[C@H](O)[C@H]2C(=O)O [AMPHOTERICIN B]	0.18	11.6	1.05	68.2	0.78	50.4	0.23	Activity [9]: 6%; Activity [10]: 10.4%; Activity [11]: 10.3%; Activity [12]: 23.8%; Activity [13]: 38.8%; Activity [14]: 42.2%; Activity [15]: 8.6%; Activity [30]: Active; EC50 ([18]; IFLA/BR/67/PH8, 72 h): 169 µg/mL (≈ 183 µM); Activity [23]: 2.8%; Activity [24]: 5.2%; Activity [25]: 67.2%; Activity [26]: 45.5%; Activity [27]: 38.8%
88	COc1ccc(Br)c(/C=N/c2sc3c(c2C#N)CCCC3)c1	211	> 800	2.4	> 9.1	1.26	> 4.78	167	–
61.5	N#Cc1c(/N=C/c2ccccc2)sc2c1CCCC2	141	682	2.29	11.1	1.13	5.4	124	–
3.65	N#Cc1c(/N=C/c2cc3cc(Br)ccc3[nH]2)sc2c1CCCCC2	32	> 800	8.77	> 219	1.59	> 39.8	20.1	Activity [9]: 4.8%; Activity [10]: 5.6%; Activity [11]: 4.3%; Activity [12]: 9.06%; Activity [13]: 27.3%; Activity [14]: 27.1%; Activity [15]: 53.2%; Activity [16]: Active; Activity [17]: Dose-dependent effect; Activity [18]: Dose-dependent effect; Activity [19]: Active; Activity [20]: Active; Activity [22]: inactive; Activity [23]: 6.1%; Activity [24]: 22.7%; Activity [25]: 79.9%; Activity [26]: 44.3%; Activity [27]: 15.3%
49.1	N#Cc1c(/N=C/c2ccc3ncccc3c2)sc2c1CCC2	196	625	3.99	12.7	1.9	6	103	–
